Compound activity: PubChem BioAssay, Johns Hopkins Ion Channel Center
Only some compounds are listed: those with a hit (about 3.7% of all), similar ones and a draw of the others.
KCNQ1 block: human KCNQ1 channel inhibition. P51787. 310,000 tested, 1.3% active. CHO-K1 KCNQ1, FluxOR thallium flux fluorescence; active compounds read high. B-score at 10 µM;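 active means compounds whose thallium flux B-score, printed positive for inhibition, exceeds three library SD while starting fluorescence stays within three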;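 further: channel opened by potassium depolarization with thallium stimulus after 20 min compound exposure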
Target sequence (P51787 whole entry, looked up): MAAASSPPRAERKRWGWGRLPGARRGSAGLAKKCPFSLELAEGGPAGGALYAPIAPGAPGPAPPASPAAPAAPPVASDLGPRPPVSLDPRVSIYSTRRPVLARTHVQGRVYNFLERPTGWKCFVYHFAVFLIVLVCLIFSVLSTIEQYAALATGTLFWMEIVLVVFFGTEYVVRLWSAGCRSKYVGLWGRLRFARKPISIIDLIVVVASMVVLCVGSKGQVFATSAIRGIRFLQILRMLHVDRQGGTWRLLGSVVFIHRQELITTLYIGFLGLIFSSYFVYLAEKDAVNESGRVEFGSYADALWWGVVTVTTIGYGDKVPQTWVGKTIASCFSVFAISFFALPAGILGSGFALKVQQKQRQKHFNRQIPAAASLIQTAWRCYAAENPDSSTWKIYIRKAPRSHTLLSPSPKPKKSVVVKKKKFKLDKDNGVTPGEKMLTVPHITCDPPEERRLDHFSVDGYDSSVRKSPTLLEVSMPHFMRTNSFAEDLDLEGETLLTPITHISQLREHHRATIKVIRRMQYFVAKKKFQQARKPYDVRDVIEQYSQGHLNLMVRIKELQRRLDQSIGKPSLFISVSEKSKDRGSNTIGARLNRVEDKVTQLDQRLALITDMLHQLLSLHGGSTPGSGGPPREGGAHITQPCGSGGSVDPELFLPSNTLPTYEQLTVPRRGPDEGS
Kir21 block: inhibitors of mouse Kir2.1 inward-rectifier potassium channel | P35561 | HEK293-Kir2.1, FluxOR thallium flux fluorescence; active compounds read low | B-score at 10 µM | 310,000 tested, 0.85% active | AID 1672;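 active means fluorescence ratio B-score at or below minus 3 SD of library scores, with starting-brightness B-score within 2 SD, cut at about -4.2 in these data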;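 further: channel flux triggered by added potassium and thallium sulfate stimulus; B-score of peak minus minimum fluorescence over baseline after thallium stimulus; more negative B-score means stronger Kir2.1 block with less thallium influx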
KCNQ1 pot: human KCNQ1 channel potentiation or activation | CHO-K1 KCNQ1, thallium flux FluxOR fluorescence; active compounds read high | B-score at 10 µM | 310,000 tested, 0.35% active | AID 2648;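 active means fluorescence ratio B-score, a plate-corrected score, at least three library SD, with initial intensity B-score within 5 SD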
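Medium – assay buffer, equal DMSO in all wells · Material – CHO-K1 cell line with stable KCNQ1 potassium channel expression · Signal – kinetic FluxOR thallium fluorescence, 10-s 1-Hz baseline, 110-s post-stimulus read · Compound – single concentration per compound, DMSO matched to controls · Schedule – 37 °C overnight plating, 90-min dark dye load, 20-min compound pretreatment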
KCNK9 block: human KCNK9 channel inhibition. HEK293 KCNK9, FluxOR thallium flux fluorescence; active compounds read low. 310,000 tested, 1.2% active. B-score at 10 µM. Q9NPC2;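 active means ratio B-score over 3 SD below the library mean, with starting fluorescence within 5 SD of its mean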;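 further: negative B-score means less thallium flux so channel inhibition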
hERG rescue: hERG (human) protection from proarrhythmic block | Q12809 | CHO-hERG, FluxOR thallium flux, dofetilide IC70 present | activation (rescue from dofetilide block), less the hit threshold, % at 10 µM | 310,000 tested, 0.51% active | AID 1511;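 active means activation above the mean of controls blocked by dofetilide plus 5 SD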;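 further: thallium influx through hERG after potassium depolarization seen as dye fluorescence rise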
KCNK3 block: human KCNK3 channel inhibition, primary screen. B-score at 10 µM. CHO-KCNK3 thallium flux, FluxOR fluorescence; active compounds read low. 340,000 tested, 0.84% active;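 active means B-score under library mean minus 4 SD, starting fluorescence ratio at most library mean plus 5 SD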;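 further: more negative B-score means stronger inhibition of thallium flux through KCNK3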
Hits are given with their value.

Results for O=C(CN1C(=O)NC2(CCOc3ccccc32)C1=O)N1CCCCC1 (stereo unspecified) ?
KCNK3 block: inactive

Results for O=C(OCc1cc(Cl)cc2c1OCOC2)c1cccnc1Cl ?
KCNK3 block: inactive

Results for Cn1c2ccccc2c(=O)c2c(=O)n(-c3ccc(F)cc3)c(-c3cccs3)nc21 ?
KCNQ1 block: inactive; Kir21 block: inactive; KCNQ1 pot: inactive; KCNK9 block: inactive; hERG rescue: inactive; KCNK3 block: inactive

Results for CCOC(=O)c1oc2ccc3c(c2c1C)C(=O)CC1(CCN(C(=O)OCC)CC1)O3 ?
KCNQ1 block: inactive; Kir21 block: inactive; KCNQ1 pot: inactive; KCNK9 block: inactive; hERG rescue: inactive; KCNK3 block: inactive

How did CCCc1sc(N)nc1-c1ccc(Cl)cc1 do in these assays?
KCNQ1 block: inactive; Kir21 block: -4.3; KCNQ1 pot: inactive; KCNK9 block: inactive; hERG rescue: inactive; KCNK3 block: inactive

How did O=c1c2cc(Br)ccc2nc(-c2ccc(Cl)cc2)n1O do in these assays?
KCNQ1 block: inactive; Kir21 block: inactive; KCNQ1 pot: 104; KCNK9 block: inactive; hERG rescue: 35; KCNK3 block: inactive

What do the screens show for `O=C(Nc1cccnc1)c1c(F)c(F)c(F)c(F)c1F`?
KCNQ1 block: inactive; Kir21 block: inactive; KCNQ1 pot: inactive; KCNK9 block: inactive; hERG rescue: inactive; KCNK3 block: inactive

Results for C=CCOc1ccc(C2/C(=C(\O)c3ccc4c(c3)CC(C)O4)C(=O)C(=O)N2CCN2CCOCC2)cc1OCC (stereo unspecified) ?
KCNQ1 block: inactive; Kir21 block: inactive; KCNQ1 pot: inactive; KCNK9 block: inactive; hERG rescue: inactive; KCNK3 block: inactive

How did O=c1cc(O)sc2ccccc12 do in these assays?
KCNQ1 block: inactive; Kir21 block: inactive; KCNQ1 pot: inactive; KCNK9 block: inactive; hERG rescue: inactive; KCNK3 block: inactive

How did CC(C)N(CCCNC(=O)c1ccc(CS(=O)(=O)c2c(Cl)cccc2Cl)o1)Cc1ccccc1 do in these assays?
KCNQ1 block: inactive; Kir21 block: inactive; KCNQ1 pot: inactive; KCNK9 block: inactive; hERG rescue: inactive; KCNK3 block: inactive

Results for Cc1c(Cc2ccccc2)sc(/N=C/c2c(O)ccc3ccccc23)c1C(N)=O ?
KCNQ1 block: 7; Kir21 block: inactive; KCNQ1 pot: inactive; KCNK9 block: inactive; hERG rescue: inactive; KCNK3 block: inactive

Results for COc1cc(/C=C/c2ccc3c(Br)cc(Br)c(O)c3n2)ccc1O ?
KCNQ1 block: inactive; Kir21 block: inactive; KCNQ1 pot: inactive; KCNK9 block: inactive; hERG rescue: 4.7; KCNK3 block: inactive

How did CN(Cc1ccccc1N1CCCC1)C(=O)c1cc2cc(Cl)ccc2o1 do in these assays?
KCNK3 block: -9.49

What do the screens show for `Cc1cccc(C)c1-n1nnnc1S(=O)(=O)Cc1ccccc1Cl`?
KCNK3 block: -8.73

Results for COc1cc(NC(=O)c2cc(S(=O)(=O)N3CCCCC3)c[nH]2)cc(OC)c1 ?
KCNQ1 block: inactive; Kir21 block: inactive; KCNQ1 pot: inactive; KCNK9 block: inactive; hERG rescue: inactive; KCNK3 block: inactive

What do the screens show for `Cc1ccc(C(=O)c2cc([N+](=O)[O-])ccc2N2CCCCC2)cc1`?
KCNQ1 block: inactive; Kir21 block: inactive; KCNQ1 pot: inactive; KCNK9 block: -7.42; hERG rescue: inactive; KCNK3 block: inactive

How did O=c1c2ccccc2sc2ccc(NCCCN3CCOCC3)cc12 do in these assays?
KCNQ1 block: inactive; Kir21 block: inactive; KCNQ1 pot: inactive; KCNK9 block: inactive; hERG rescue: inactive; KCNK3 block: inactive

What do the screens show for `c1ccc(CCN=C2CCCc3c2[nH]c2ccccc32)cc1`?
KCNQ1 block: inactive; Kir21 block: -12; KCNQ1 pot: inactive; KCNK9 block: inactive; hERG rescue: inactive; KCNK3 block: inactive

What do the screens show for `O=C(COc1ccc2c3c(c(=O)oc2c1)CCC3)N[C@@H](Cc1ccccc1)C(=O)O`?
KCNQ1 block: inactive; Kir21 block: inactive; KCNQ1 pot: inactive; KCNK9 block: inactive; hERG rescue: 5.3; KCNK3 block: inactive

Results for CSc1ccccc1NC(=O)CN(C)C(C)C(=O)NCc1ccc2c(c1)OCO2 (stereo unspecified) ?
KCNK3 block: inactive

What do the screens show for `Cc1cc(NCCCn2ccnc2)n2nc(C)c(-c3ccccc3)c2n1`?
KCNQ1 block: 6; Kir21 block: inactive; KCNQ1 pot: inactive; KCNK9 block: inactive; hERG rescue: inactive; KCNK3 block: inactive

How did O=[N+]([O-])c1cc(N=Nc2ccc3ccccc3c2)ccc1O do in these assays?
KCNQ1 block: inactive; Kir21 block: inactive; KCNQ1 pot: inactive; KCNK9 block: inactive; hERG rescue: inactive; KCNK3 block: inactive

What do the screens show for `CC(=O)c1cn(CCOc2ccccc2C)c2ccccc12`?
KCNQ1 block: inactive; Kir21 block: inactive; KCNQ1 pot: inactive; KCNK9 block: inactive; hERG rescue: inactive; KCNK3 block: inactive

Results for CC1CCN(C(=O)Nc2ccc3nsnc3c2)CC1 ?
KCNQ1 block: inactive; Kir21 block: inactive; KCNQ1 pot: inactive; KCNK9 block: inactive; hERG rescue: inactive; KCNK3 block: inactive

Results for O=c1c2cccnc2[nH]c(=S)n1CCC1=CCCCC1 ?
KCNQ1 block: inactive; Kir21 block: inactive; KCNQ1 pot: 27; KCNK9 block: inactive; hERG rescue: 31; KCNK3 block: inactive

Results for O=C(NC12CC3CC(CC(C3)C1)C2)c1cc([N+](=O)[O-])ccc1N1CCOCC1 ?
KCNQ1 block: 7; Kir21 block: inactive; KCNQ1 pot: inactive; KCNK9 block: inactive; hERG rescue: inactive; KCNK3 block: inactive

Results for Nn1c(SCC(=O)Nc2nccs2)nnc1-c1cccnc1 ?
KCNK3 block: inactive

Results for C/C(=N\NC(=O)c1ccc(N2CCCC2=O)cc1)c1ccncc1 ?
KCNQ1 block: inactive; Kir21 block: inactive; KCNQ1 pot: inactive; KCNK9 block: inactive; hERG rescue: inactive; KCNK3 block: inactive

How did CC(=O)c1c(C)[nH]c(C(=O)OCC(=O)Nc2ccc(C)cc2[N+](=O)[O-])c1C do in these assays?
KCNQ1 block: 6; Kir21 block: inactive; KCNQ1 pot: inactive; KCNK9 block: inactive; hERG rescue: inactive; KCNK3 block: inactive

How did S=c1[nH]c2cc(-c3ccccc3)ccc2o1 do in these assays?
KCNQ1 block: inactive; Kir21 block: inactive; KCNQ1 pot: 63; KCNK9 block: inactive; hERG rescue: 45; KCNK3 block: inactive

How did Cc1ccc(S(=O)(=O)CC(=O)Nc2nc(-c3ccccc3)cs2)cc1 do in these assays?
KCNQ1 block: 6; Kir21 block: inactive; KCNQ1 pot: inactive; KCNK9 block: inactive; hERG rescue: inactive; KCNK3 block: inactive

How did Cc1cc(NC(=O)c2ccc(F)cc2F)n(-c2nc3ccccc3[nH]2)n1 do in these assays?
KCNQ1 block: inactive; Kir21 block: inactive; KCNQ1 pot: inactive; KCNK9 block: inactive; hERG rescue: inactive; KCNK3 block: inactive

What do the screens show for `COc1ccc(-c2cc(C(=O)N(C)Cc3cccc(OC)c3OC)c3ccccc3n2)cc1OC`?
KCNQ1 block: inactive; Kir21 block: inactive; KCNQ1 pot: inactive; KCNK9 block: inactive; hERG rescue: inactive; KCNK3 block: inactive

What do the screens show for `Cc1ccccc1-c1cc(C(=O)Nc2sc(C(=O)OC(C)C)c(C)c2C#N)c2ccccc2n1`?
KCNQ1 block: 10; Kir21 block: inactive; KCNQ1 pot: inactive; KCNK9 block: inactive; hERG rescue: inactive; KCNK3 block: inactive
